From article PMC8745002 (European journal of immunology, 2021)

Experiments:
[1] = In vitro plasma stability assay, mouse plasma; format: in vitro ADME; settings: 37 °C, comparison in words
SRBC-vaccinated mice [2] = assay: Mouse pan IgG and IgM ELISA; format: in vivo, C57/BL6 mice; settings: 11 days after vaccination
Summary of the method: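 Male C57/BL6 mice, 8–12 weeks old, given 100 µL 10% SRBC i.p. on day 0. From 3 days later, 8-day course of test compound (100 µL vehicle, once or three times daily, 5 h apart) or vehicle on the same schedule. Plasma collected at CO2 euthanasia on day 11. Total IgG and IgM measured by commercial ELISA kit per manufacturer. Welch test.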

SRBC-vaccinated mice [3] = assay: SRBC vaccination mouse model, flow cytometry of splenic cells; format: in vivo, C57/BL6 mice; settings: FX1 80 mg/kg once daily, 8-day course; spleen, day 11
Summary of the method: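 Male C57/BL6 mice, 8–12 weeks old, given 100 µL 10% SRBC i.p. on day 0. Compound dosed in 100 µL vehicle from day 3; vehicle controls matched. Spleens taken on day 11 and meshed through a 70 µm strainer. Cells spun 2000 rpm for 10 min, washed in PBS with 2% FBS. Two million mononuclear cells stained for surface and intracellular markers, analysed on a 4-laser LSRII.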

[4] = cited from earlier work
BCL6 = settings: cited from earlier work
[5] = In vitro plasma stability assay, human plasma; format: in vitro ADME; settings: 37 °C
Summary of the method: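 Compound in DMSO, diluted to a 0.1 mM working solution in DMSO:water (1:1, v/v). Mouse, rat or human plasma thawed and pre-warmed at 37 °C, then mixed 100:1 (plasma:working solution). Incubated at 37 °C, 5% CO2, shaking at 200 rpm. Half-life determined from this plasma incubation.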

SRBC-vaccinated mice [6] = assay: SRBC-specific IgM and IgG1 detection in plasma by flow cytometry; format: in vivo, C57/BL6 mice; settings: mice receiving FX1 (80 mg/kg once daily)
Summary of the method: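 Plasma taken on day 11 from SRBC-vaccinated (100 µL 10% i.p.) male C57/BL6 mice given compound or vehicle (100 µL) from day 3, diluted 1:5 in PBS. 5 µL incubated with 20 µL 2% SRBC for 5 min, then 20 min with fluorescent anti-mouse IgM or IgG1. Washed, fixed in 1% PFA, read by flow with isotype controls. MFI normalised to unvaccinated-mouse plasma, as fold change.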

rhesus macaque = settings: FX1 treatment; cited from earlier work

total titer of plasma pan IgG and IgM vs vehicle (SRBC-vaccinated mice [2]): no difference | T1/2 in human plasma [5]: 3.29 h
SMILES: O=C(O)CCN1C(=O)/C(=C2/C(=O)Nc3ccc(Cl)cc32)SC1=S [FX1]
stability (T1/2) in mouse plasma [1]: significantly longer stability over AP-4-287 in mouse plasma | GC B cells (SRBC-vaccinated mice [3]): can lower GC B | frequency of CD4+ Tfh within GCs (SRBC-vaccinated mice [3]): did not reduce | aqueous solubility [4]: poor aqueous solubility | affinity compared with natural ligand (SMRT) (BCL6): higher affinity than its natural ligand (SMRT) | SRBC-specific IgM and IgG1 vs vehicle (SRBC-vaccinated mice [6]): Lower | lymphoid hyperplasia (rhesus macaque): reversal of lymphoid hyperplasia
